Measurements published in PMC5970367 (Chembiochem : a European journal of chemical biology, 2017).
Where two headings read alike, the source gives them in different places.

How the values were obtained:
[1] = tested on: 5′-fluorescein labeled HCV SLIIb; assay: Reaction kinetics via fluorescence; assay type: biochemical, hepatitis C virus; conditions: pseudo Michaelis-Menten, catalytic efficiency
In short: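 Copper–peptide complexes were formed at 1.1:1 peptide:Cu. Each complex was added to 333 nM 5′-fluorescein-SLIIb with 1 mM ascorbic acid and 1 mM H2O2 in 20 mM HEPES (pH 7.4, 100 mM NaCl) at 25 °C. Fluorescence loss was followed at ex 491/em 518 nm and converted to RNA concentration by a calibration curve. Initial velocities were plotted against catalyst concentration and fit to Michaelis–Menten to give KM and kcat. Values are the mean of ≥3 trials.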

[2] = tested on: fluorescein-labelled SLIIb; assay: Reaction rates monitored by agarose gel electrophoresis; assay type: biochemical, hepatitis C virus; conditions: addition of complex to SLIIb
[3] = tested on: fluorescein-labeled IRES SLIIb; assay: Time-dependent MALDI-TOF mass spectrometry of SLIIb cleavage; assay type: biochemical, hepatitis C virus; conditions: for Initial Rate (%Overhang/min), 2′, 3′-cPO4: overhang 2′,3′-cyclic phosphates; for Initial Rate (%Overhang/min), 2′, 3′-cPO4 / Initial Rate (%Overhang/min), 3′-AL / Initial Rate (%Overhang/min), 3′-OH / Initial Rate (%Overhang/min), 3′-PO4 / Initial Rate (%Overhang/min), 3′-PGA / Initial Rate (%Overhang/min), 3′-PG / Initial Rate (%Overhang/min), 5′-AL / Initial Rate (%Overhang/min), 5′-GemDiol / Initial Rate (%Overhang/min), 5′-OH / Initial Rate (%Overhang/min), 5′-PO4 / Initial Rate (%Overhang/min), 5′-PPA: MALDI-TOF time dependence; for Initial Rate (%Overhang/min), 3′-AL: overhang 3′-aldehyde; for Initial Rate (%Overhang/min), 3′-OH: overhang 3′-hydroxyl; for Initial Rate (%Overhang/min), 3′-PO4: overhang 3′-phosphates; for Initial Rate (%Overhang/min), 3′-PGA: overhang 3′-phosphoglycaldehyde; for Initial Rate (%Overhang/min), 3′-PG: overhang 3′-phosphoglycolate; for Initial Rate (%Overhang/min), 5′-AL: overhang 5′-aldehyde; for Initial Rate (%Overhang/min), 5′-GemDiol: overhang 5′-geminal diol; for Initial Rate (%Overhang/min), 5′-OH: overhang 5′-hydroxyl; for Initial Rate (%Overhang/min), 5′-PO4: overhang 5′-phosphate; for Initial Rate (%Overhang/min), 5′-PPA: overhang 5′-phosphopropenal; for Relative Initial Rate (Normalized Intensity/min × 1000), position A6 / Relative Initial Rate (Normalized Intensity/min × 1000), position A15 / Relative Initial Rate (Normalized Intensity/min × 1000), position A19 / Relative Initial Rate (Normalized Intensity/min × 1000), position A27 / Relative Initial Rate (Normalized Intensity/min × 1000), position A30 / Relative Initial Rate (Normalized Intensity/min × 1000), position C10 / Relative Initial Rate (Normalized Intensity/min × 1000), position C33 / Relative Initial Rate (Normalized Intensity/min × 1000), position G5 / Relative Initial Rate (Normalized Intensity/min × 1000), position G9 / Relative Initial Rate (Normalized Intensity/min × 1000), position G11 / Relative Initial Rate (Normalized Intensity/min × 1000), position G28 / Relative Initial Rate (Normalized Intensity/min × 1000), position U12 / Relative Initial Rate (Normalized Intensity/min × 1000), position U14 / Relative Initial Rate (Normalized Intensity/min × 1000), position U25 / Relative Initial Rate (Normalized Intensity/min × 1000), position U26 / Relative Initial Rate (Normalized Intensity/min × 1000), position U29 / Relative Initial Rate (Normalized Intensity/min × 1000), position U31: 10 μM SLIIb, 10 μM copper-peptide
In short: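 Reactions contained 10 μM Fl-SLIIb, 10 μM Cu–peptide, 1 mM ascorbate and 1 mM H2O2, and were sampled at 2–180 min. They were quenched on ice, C18-desalted, and analysed by negative-ion reflectron MALDI-TOF (HPA/ammonium citrate matrix, ≥1000 shots). Peaks with m/z >1500 and S/N >5 were assigned against expected product masses. Products were summed per overhang type and expressed as a fraction at each time point. Initial rate was taken from the linear region (first ~40 min).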

[4] = tested on: 5′-fluorescein labeled HCV SLIIb; conditions: pseudo Michaelis-Menten, fluorescence, cited from earlier work

Substance	kcat/KM [1]	Initial Rate (%Overhang/min), 2′, 3′-cPO4 [3]	Initial Rate (%Overhang/min), 3′-AL [3]	Initial Rate (%Overhang/min), 3′-OH [3]	Initial Rate (%Overhang/min), 3′-PO4 [3]	Initial Rate (%Overhang/min), 3′-PGA [3]	Initial Rate (%Overhang/min), 3′-PG [3]	Initial Rate (%Overhang/min), 5′-AL [3]	Initial Rate (%Overhang/min), 5′-GemDiol [3]	Initial Rate (%Overhang/min), 5′-OH [3]	Initial Rate (%Overhang/min), 5′-PO4 [3]	Initial Rate (%Overhang/min), 5′-PPA [3]	Relative Initial Rate (Normalized Intensity/min × 1000), position A6 [3]	Relative Initial Rate (Normalized Intensity/min × 1000), position A15 [3]	Relative Initial Rate (Normalized Intensity/min × 1000), position A19 [3]	Relative Initial Rate (Normalized Intensity/min × 1000), position A27 [3]	Relative Initial Rate (Normalized Intensity/min × 1000), position A30 [3]	Relative Initial Rate (Normalized Intensity/min × 1000), position C10 [3]	Relative Initial Rate (Normalized Intensity/min × 1000), position C33 [3]	Relative Initial Rate (Normalized Intensity/min × 1000), position G5 [3]	other results
GGHKRFK-Cu [11-Cu]	367 M⁻¹ s⁻¹	–	–	–	–	–	–	–	–	–	–	–	–	–	–	–	–	–	–	–	precipitation from solution on addition to SLIIb [2]: significant precipitation
GGHYRFA-Cu [7-Cu]	417 M⁻¹ s⁻¹	0.1 ± 0.1 %Overhang/min	0.8 ± 0.1 %Overhang/min	0.4 ± 0.1 %Overhang/min	0.1 ± 0.1 %Overhang/min	0.6 ± 0.2 %Overhang/min	0.2 ± 0.1 %Overhang/min	1.5 ± 0.5 %Overhang/min	0.2 ± 0.1 %Overhang/min	1.1 ± 0.2 %Overhang/min	0.5 ± 0.2 %Overhang/min	0.5 ± 0.1 %Overhang/min	- ^a	- ^a	0.8 ± 0.4 Normalized Intensity/min × 1000	- ^a	1.0 ± 0.4 Normalized Intensity/min × 1000	- ^a	- ^a	- ^a	Relative Initial Rate (Normalized Intensity/min × 1000), position G9 [3]: <1 Normalized Intensity/min × 1000; Relative Initial Rate (Normalized Intensity/min × 1000), position G11 [3]: 1.6 ± 0.7 Normalized Intensity/min × 1000; Relative Initial Rate (Normalized Intensity/min × 1000), position G28 [3]: - ^a; Relative Initial Rate (Normalized Intensity/min × 1000), position U12 [3]: <1 Normalized Intensity/min × 1000; Relative Initial Rate (Normalized Intensity/min × 1000), position U14 [3]: - ^a; Relative Initial Rate (Normalized Intensity/min × 1000), position U25 [3]: <1 Normalized Intensity/min × 1000; Relative Initial Rate (Normalized Intensity/min × 1000), position U26 [3]: <1 Normalized Intensity/min × 1000; Relative Initial Rate (Normalized Intensity/min × 1000), position U29 [3]: 2.9 ± 0.6 Normalized Intensity/min × 1000; Relative Initial Rate (Normalized Intensity/min × 1000), position U31 [3]: - ^a
GGhyrfk-Cu [2-Cu]	–	–	–	–	–	–	–	–	–	–	–	–	–	–	–	–	–	–	–	–	Km ([4]; ref 4d): 7.9 ± 1.2 µM; kcat ([4]; ref 4d): 0.00233 ± 0.00017 s⁻¹; kcat/KM ([4]; ref 4d): 300 M⁻¹ s⁻¹
GGHYrFK-Cu [1-Cu]	–	–	–	–	–	–	–	–	–	–	–	–	–	–	–	–	–	–	–	–	Km ([4]; ref 4b): 0.8 ± 0.1 µM; kcat ([4]; ref 4b): 0.00883 ± 0.00033 s⁻¹; kcat/KM ([4]; ref 4b): 11000 M⁻¹ s⁻¹
GGHKFRY-Cu [8-Cu]	120 M⁻¹ s⁻¹	0.1 ± 0.1 %Overhang/min	0.2 ± 0.1 %Overhang/min	0.4 ± 0.1 %Overhang/min	1.3 ± 0.2 %Overhang/min	0.3 ± 0.1 %Overhang/min	0.1 ± 0.1 %Overhang/min	0.9 ± 0.1 %Overhang/min	0.5 ± 0.1 %Overhang/min	1.1 ± 0.4 %Overhang/min	0.7 ± 0.1 %Overhang/min	0.7 ± 0.1 %Overhang/min	- ^a	- ^a	- ^a	1.1 ± 0.3 Normalized Intensity/min × 1000	<1 Normalized Intensity/min × 1000	- ^a	- ^a	3.7 ± 1.8 Normalized Intensity/min × 1000	Relative Initial Rate (Normalized Intensity/min × 1000), position G9 [3]: - ^a; Relative Initial Rate (Normalized Intensity/min × 1000), position G11 [3]: 0.6 ± 0.2 Normalized Intensity/min × 1000; Relative Initial Rate (Normalized Intensity/min × 1000), position G28 [3]: <1 Normalized Intensity/min × 1000; Relative Initial Rate (Normalized Intensity/min × 1000), position U12 [3]: - ^a; Relative Initial Rate (Normalized Intensity/min × 1000), position U14 [3]: - ^a; Relative Initial Rate (Normalized Intensity/min × 1000), position U25 [3]: <1 Normalized Intensity/min × 1000; Relative Initial Rate (Normalized Intensity/min × 1000), position U26 [3]: <1 Normalized Intensity/min × 1000; Relative Initial Rate (Normalized Intensity/min × 1000), position U29 [3]: <1 Normalized Intensity/min × 1000; Relative Initial Rate (Normalized Intensity/min × 1000), position U31 [3]: - ^a
